CHRM4 antagonist – CHRM4 antagonism in calcium assay; 360,000 tested, 0.73% active; inhibition, % at 3 µM; P08173; CHO-hM4 cells, ACh EC80, Fluo-8 calcium fluorescence;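 active means inhibition above its plate's cutoff, the mean inhibition of sample wells plus 3 SD, cut at about 27% in these data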;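 further: 0% = acetylcholine EC80 with DMSO and 100% = DMSO without agonist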
Target sequence (P08173 whole entry, looked up): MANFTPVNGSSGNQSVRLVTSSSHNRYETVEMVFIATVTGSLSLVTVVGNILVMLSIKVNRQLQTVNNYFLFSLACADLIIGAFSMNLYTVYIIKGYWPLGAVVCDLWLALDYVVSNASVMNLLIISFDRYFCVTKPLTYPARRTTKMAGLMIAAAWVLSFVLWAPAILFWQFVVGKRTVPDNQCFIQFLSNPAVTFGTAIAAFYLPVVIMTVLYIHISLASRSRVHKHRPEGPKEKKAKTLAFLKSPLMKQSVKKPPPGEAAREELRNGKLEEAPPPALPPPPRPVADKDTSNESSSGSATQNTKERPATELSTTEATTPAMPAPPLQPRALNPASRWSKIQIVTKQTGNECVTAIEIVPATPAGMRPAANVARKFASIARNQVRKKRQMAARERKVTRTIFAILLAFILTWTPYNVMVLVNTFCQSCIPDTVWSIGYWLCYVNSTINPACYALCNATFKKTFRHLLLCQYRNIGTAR
CHRM4 agonist – CHRM4 agonism in calcium assay. CHO-K1 hM4/Gqi5, Fluo-8 calcium fluorescence; vehicle 0%, full acetylcholine response 100%. activation, % at 3 µM. 360,000 tested, 0.14% active;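 active means activation above the run mean over all test wells plus 3 SD, cut at about 32% in these data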;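 further: peak over basal fluorescence ratio per well then scaled between controls; 0% = DMSO wells and 100% = acetylcholine at EC100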
M5 PAM – CHRM5 positive allosteric modulation; AID 624038; P08912; CHO-K1 hM5, Fluo-8 calcium, ACh EC20 PAM; 0% = ACh EC20, 100% = ACh EC100; 360,000 tested, 0.3% active; activation, % at 3 µM;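 active means activation above the run cutoff, the mean activation of all test compounds plus 3 SD, cut at about 18% in these data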
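System – CHO-K1 hM5 cells · Compound – 3 µM, single dose · Incubation – compound preincubation 140 s before EC20 acetylcholine addition · Technique – Fluo-8 calcium fluorescence · Measure – Max/basal fluorescence ratio as % of EC20–EC100 ACh window · Benchmarks – low control EC20 acetylcholine (0%), high control EC100 acetylcholine (100%) · Replication – singlicate, one well per test compound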
CHRM4 PAM – potentiates acetylcholine response at human M4 receptor. 360,000 tested, 0.4% active. activation, % at 3 µM. CHO-K1 hM4/Gqi5, Fluo-8 calcium fluorescence, ACh EC20; 0% = ACh EC20, 100% = maximal ACh. P08173;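 active means activation above its plate's cutoff, the mean activation of sample wells plus 3 SD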
M5 antag – blocks acetylcholine activation of human M5 receptor. P08912. CHO-hM5 cells, Fluo-8 calcium fluorescence, ACh EC80. inhibition, % at 3 µM. 360,000 tested, 0.59% active;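 active means inhibition above a per-plate cutoff, the mean of that plate's test compounds plus 3 SD, cut at about 27% in these data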;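 further: 0% = acetylcholine EC80 with DMSO and 100% = DMSO without agonist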
CHRM5 agonist – CHRM5 agonism in calcium assay | P08912 | CHO-K1 hM5 cells, Fluo-8 calcium fluorescence; 0% DMSO wells, 100% maximal acetylcholine response | activation, % at 3 µM | 360,000 tested, 0.19% active;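 active means activation above the run's mean over test compounds plus 3 SD, cut at about 23% in these data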;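 further: signal is peak over basal fluorescence ratio across the kinetic read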
Starred values were filed as active, the others as inactive. Rows were chosen to be rich in hits. Some 1.8% of all compounds tested hit in one or more screens of this group.

SMILES	CHRM4 antagonist	CHRM4 agonist	M5 PAM	CHRM4 PAM	M5 antag	CHRM5 agonist
O=C(O)c1cc2c(N3CCC(Cc4ccccc4)CC3)ncnc2s1	10	1	0	7	-4	1
O=C(CN1C(=O)NC2(CCc3ccccc32)C1=O)NCc1ccc(Cl)cc1 (stereo not given)	-9	2	0	24*	8	2
CN1CCc2c(c3ccccc3n2Cc2ccccc2)C1	57*	1	-19	-17	42*	-2
Cc1ccccc1Nc1nnc(-c2ccc(C(=O)NCCO)cc2)c2ccccc12	-2	2	6	1	4	-2
COc1ccc(C2=Nn3c(nnc3-c3ccccc3Cl)SC2)cc1OCC1CC1	17	3	-24	-2	16	-10
CN(C)CCOC(=O)C1(c2ccccc2)CCCC1	77*	1	-20	-25	86*	-8
Cc1ccc(C(=O)Sc2cccccc2=O)cc1	57*	8	-7	-8	42*	3
O=C(COC(=O)C1CC2C=CC1C2)Nc1cccc(S(=O)(=O)N2CCCCCC2)c1 (stereo not given)	23	17	-20	-13	31*	4
Cc1ccc(Oc2ncccc2C(=O)NCC(=O)O)cc1	-11	0	21*	0	0	0
COc1ccccc1NC(=O)C(C)N1C(=O)c2ccccc2C1=O (stereo not given)	-7	2	13	2	-5	2
CNC(=S)NCc1ccc2[nH]c(C)cc2c1	-3	0	18*	5	1	-3
COc1ccccc1-c1cnn2c(NC3CCCC3)cc(C)nc12	-16	-3	-2	8	-10	-6
COCCn1c(=NC(=O)C2COc3ccccc3O2)sc2cc(S(N)(=O)=O)ccc21 (stereo not given)	2	13	-9	-13	4	4
O=C(CN1CCN(c2ccc(O)cc2)CC1)NC(=O)NCc1ccco1	-14	1	19*	11	-8	0
C/C(CC1CC2=C(CC1(C)C)C(C)(C)CCC2)=N\NC(N)=S (stereo not given)	5	1	2	43*	0	4
O=C(Nc1ccc(N2C(=O)CCC2=O)cc1Cl)c1cccs1	-2	2	4	9	-11	-1
Cc1cc(/C=C2\NC(=O)NC2=O)c(C)n1-c1cccnc1	-8	0	2	5	-5	-1
COc1ccc(-n2nnnc2C(c2cc3ccccc3o2)N2CCN(C/C=C/c3ccccc3)CC2)cc1 (stereo not given)	7	1	-22	-12	36*	-6
OC(c1cccc(CN2CCCCC2)c1)c1ncc(-c2cccc3ccccc23)[nH]1 (stereo not given)	-2	2	-8	-8	12	-4
O=C1CSC(=S)N1Cc1cccs1	-1	4	-8	5	10	8
COc1ccccc1N1C(=O)c2cccc3c(N(C)CCO)ccc(c23)C1=O	2	9	-3	-3	8	24*
CN(C)CCCn1c(=O)n(CCc2ccccc2)c(=O)c2c3c(sc21)CCCCC3	22	25	-18	-13	26	-1
CN1/C(=C\C=C2/SC(=S)NC2=O)C(C)(C)c2ccccc21	44*	65*	-28	-29	58*	51*
CCOC(=O)C1[C@H]2C(=O)N(C(C)c3ccc(OC)cc3)C[C@]23C=C[C@H]1O3 (stereo not given in full)	75*	0	-23	-32	22	-7
O=C(NCCc1ccc(Cl)cc1)C1CCCN(c2ncnc3c2nc2n3CCCCC2)C1 (stereo not given)	-9	2	-1	0	-8	-3
SMILES	CHRM4 antagonist	CHRM4 agonist	M5 PAM	CHRM4 PAM	M5 antag	CHRM5 agonist
OCCN(Cc1ccccn1)Cc1ccccn1	22	1	2	-11	-3	-3
CCN(CC(=O)Nc1c(F)cccc1F)C(=O)c1csc2c1CCCC2	-8	2	-4	-3	-1	3
Cc1ccc(Nc2nnc(SCC(=O)Nc3cc(C(=O)O)ccc3C)s2)c(C)c1	-7	0	1	5	9	5
CC1CCN(S(=O)(=O)c2ccc(C(=O)Nc3nnc(-c4ccco4)o3)cc2)CC1	2	0	29*	6	-35	1
Nc1cc(N)cc(-c2nc3ccccc3[nH]2)c1	26*	0	5	9	-5	0
N#CCCN(C(=O)COC(=O)c1ccc(CNS(=O)(=O)c2ccc(F)c(Cl)c2)cc1)c1ccc(F)cc1	50*	15	-19	-17	22	-3
O=C(COc1ccc(C(F)(F)F)cc1[N+](=O)[O-])Nc1cccc(C(F)(F)F)c1	14	2	15	30*	-9	-4
O=C(CN1CCN(C(=O)CNC(=O)c2ccc3c(c2)OCO3)CC1)Nc1cccc(F)c1	-17	1	19*	8	-8	1
CN1CCN(C2Cc3cc(F)ccc3Sc3ccc(Cl)cc32)CC1 (stereo not given)	84*	16	-35	-75	80*	-15
CC(C)(C)c1ccc(-n2nc(C#N)c(Cl)cc2=O)cc1	54*	5	0	-5	33*	-2
O=C(c1ccc2c(=O)n3c(nc2c1)CCCCC3)N1CCN(C(c2ccccc2)c2ccccc2)CC1	64*	1	-13	-15	-4	-7
O=C(NCCCn1ccnc1)C1CCN(S(=O)(=O)c2cc([N+](=O)[O-])ccc2Cl)CC1	-22	1	4	4	-1	-10
Cc1ccc2nc(SCC(=O)NCC3CCCO3)c(C#N)cc2c1 (stereo not given)	-2	0	2	4	-13	-4
O=[N+]([O-])c1ccc2c(c1)Cc1cc(F)ccc1-2	3	1	0	4	-4	-2
CCCc1cc(=O)n2[nH]c(NC(=O)c3ccco3)nc2n1	-24	0	4	14*	0	0
CC(=O)NCC(=O)OC(C)C(=O)Nc1ccc(C(C)=O)cc1 (stereo not given)	-1	1	25*	2	-5	0
CSc1ccccc1NC(=O)CSCc1nc2sc(C)c(C)c2c(=O)[nH]1	8	1	4	-2	-4	2
CCn1c(CNc2ccc(C)cc2)nnc1SCC(=O)NCc1ccccc1	1	1	-1	31*	3	-5
Cc1ccc(C)c(N/C(N)=N/c2nc(C)cc(C)n2)c1	66*	91*	-16	-41	21	30*

Screens deposited in PubChem by The Scripps Research Institute Molecular Screening Center.
